Measured values published in ChEMBL document CHEMBL4813940, “Design, synthesis and biological evaluation of novel benzoxaborole derivatives as potent PDE4 inhibitors for topical treatment of atopic dermatitis” (Eur J Med Chem, 2021).

What was measured:
[1] = target: T1, 3',5'-cyclic-AMP phosphodiesterase 4B (Homo sapiens, UniProt Q07343); assay: Inhibition of PDE4B (unknown origin) assessed as hydrolysis of [3H]-cGMP into [3H]-GMP incubated for 30 mins by scintillation of proximity assay; settings: in the assay text read “[3H]-cAMP into [3H]-AMP” for “[3H]-cGMP into [3H]-GMP”
T1 sequence (Q07343 whole entry): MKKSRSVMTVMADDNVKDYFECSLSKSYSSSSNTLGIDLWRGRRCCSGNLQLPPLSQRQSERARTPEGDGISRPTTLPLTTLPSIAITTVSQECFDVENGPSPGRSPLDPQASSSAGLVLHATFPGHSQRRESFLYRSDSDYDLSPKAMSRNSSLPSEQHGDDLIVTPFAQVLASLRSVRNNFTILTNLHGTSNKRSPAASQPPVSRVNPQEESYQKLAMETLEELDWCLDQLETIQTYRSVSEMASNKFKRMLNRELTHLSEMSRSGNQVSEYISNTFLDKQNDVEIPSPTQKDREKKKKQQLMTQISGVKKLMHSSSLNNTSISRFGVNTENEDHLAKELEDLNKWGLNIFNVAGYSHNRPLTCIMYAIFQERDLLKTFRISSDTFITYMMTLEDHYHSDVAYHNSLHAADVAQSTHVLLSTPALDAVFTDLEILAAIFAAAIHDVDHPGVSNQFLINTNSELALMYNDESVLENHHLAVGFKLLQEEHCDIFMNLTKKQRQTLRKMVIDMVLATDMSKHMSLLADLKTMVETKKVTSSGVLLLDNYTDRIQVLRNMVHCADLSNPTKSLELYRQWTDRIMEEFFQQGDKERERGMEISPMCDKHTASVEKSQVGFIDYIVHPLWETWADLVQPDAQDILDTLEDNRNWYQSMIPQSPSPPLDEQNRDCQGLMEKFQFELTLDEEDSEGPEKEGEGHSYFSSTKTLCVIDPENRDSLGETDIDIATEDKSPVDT
Summary of the method: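 Scintillation proximity assay of [3H]-cAMP or [3H]-cGMP hydrolysis to [3H]-AMP or [3H]-GMP. Enzyme was diluted to 1–2 nM in 50 mM Tris pH 7.5, 8.3 mM MgCl2 and 1.7 mM EGTA. Reaction was started by adding enzyme, test solution and radiolabelled substrate, then incubated at 30 °C for 30 min and stopped with SPA beads. Run in duplicate.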

Mus musculus = assay: Antiinflammatory activity against PMA-induced ICR mouse ear oedema model assessed as reduction in ear swelling at 1 mg/ear topically administered and measured after 4 hrs; format: functional
Summary of the method: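 Male ICR mice, 8 weeks old. The sample was applied topically to the right ear at 1.0 mg/ear in ethanol before PMA. After 4 h the mice were killed by cervical dislocation and both ears were measured with a micrometer. Oedema was the thickness difference between the ears; inhibition was the percent reduction versus the model group.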

[2] = target: T1, 3',5'-cyclic-AMP phosphodiesterase 4B; assay: Inhibition of PDE4B (unknown origin) assessed as hydrolysis of [3H]-cAMP into [3H]-AMP incubated for 30 mins by scintillation of proximity assay
[3] = Phototoxicity in albino guinea pig assessed as erythema and edema topical treatment irradiated with 4.2 mw/cm2 UVA for 40 mins and measured after 24 hrs day of light irradiation by H and E staining based microscopic analysis; set-up: species or system Cavia porcellus; settings: topical_or_ocular
Summary of the method: (§1)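 Albino guinea pigs (250–300 g) were randomized into 5 groups. Four 2 cm × 2 cm depilated areas beside the spine were prepared 24 h before dosing, and 0.2 mL of test substance was applied. Animals were restrained and exposed to UVA for 40 min. Erythema, eschar and oedema were scored visually at 1, 24, 48 and 72 h. Skin taken at 72 h was formalin-fixed, H&E-stained and read by a pathologist.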

[4] = Phototoxicity in albino guinea pig assessed as erythema and edema topical treatment irradiated with 4.2 mw/cm2 UVA for 40 mins and measured after 72 hrs day of light irradiation by H and E staining based microscopic analysis; set-up: species or system Cavia porcellus; settings: topical_or_ocular; summary of the method: as §1
[5] = Phototoxicity in albino guinea pig assessed as infiltration of inflammatory cells at 10 mg/kg topical treatment irradiated with 4.2 mw/cm2 UVA for 40 mins and measured after 24 hrs day of light irradiation by H and E staining based microscopic analysis; format: organism-based, Cavia porcellus; settings: in vivo, topical_or_ocular, in the assay text read “72 hrs” for “24 hrs”; summary of the method: as §1
[6] = Phototoxicity in albino guinea pig assessed as necrosis at 10 mg/kg topical treatment irradiated with 4.2 mw/cm2 UVA for 40 mins and measured after 24 hrs day of light irradiation by H and E staining based microscopic analysis; format: organism-based, Cavia porcellus; settings: in vivo, topical_or_ocular, in the assay text read “72 hrs” for “24 hrs”; summary of the method: as §1

Row | Structure (SMILES) | IC50 [1] | inhibition (INH) (Mus musculus) | also measured
1 | COC(=O)c1cc(Oc2ccc3c(c2)COB3O)nc2ccccc12 | 8.25 nM | 30.6% | –
2 | CC(=O)c1ccc2nc(Oc3ccc4c(c3)COB4O)ccc2c1 | – | 34.09% | IC50 [2]: 3.57 nM
3 | COc1c2occc2cc2ccc(=O)oc12 [METHOXSALEN] | – | – | Activity [3]: Toxic; Activity [4]: Non-Toxic; Activity [5]: Toxic; Activity [6]: Toxic
4 | COC(=O)c1ccc2nc(Oc3ccc4c(c3)COB4O)ccc2c1 | 10.8 nM | 54.72% | –

The next lines start with results.

Row | IC50 [1] | Structure (SMILES) | inhibition (INH) (Mus musculus) | also measured
5 | 18.9 nM | O=c1ccoc2cc(Oc3ccc4c(c3)COB4O)ccc12 | – | –
6 | 65.5 nM | CC1(C)CC(=O)c2ccc(Oc3ccc4c(c3)COB4O)cc2O1 | – | –
7 | 21.9 nM | COC(=O)c1cccc2cc(Oc3ccc4c(c3)COB4O)ccc12 | – | –
8 | 124 nM | O=C(O)c1cccc2nc(Oc3ccc4c(c3)COB4O)ccc12 | 45.76% | –
